Experiments:
[1] = Hemolytic activity against human RBC assessed as fraction of extracellular Hb level at 1 mM after 1 hr relative to total Hb level; assay type: ADME, cell-based, Erythrocyte; conditions: red blood cells (erythrocytes), read-out: Activity
Method in brief: (§1)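 Human red blood cells (50 µM Hb) incubated with compound at 1 mM in 0.1 vol % DMSO. Read-out is extracellular Hb as a fraction of total Hb. "-" denotes less than 1% of total Hb released.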

[2] = target: T1, Hemoglobin HbA (Homo sapiens) (UniProt P69905+P68871); assay: Binding affinity to hemoglobin (unknown origin) assessed as increase in release of carbon monooxide from carboxyhemoglobin by measuring half life of carboxyhemoglobin at 20:1 compound/Hb tetramer ratio incubated for 1 hr measured every 15 mins for 90 mins (reference value: 80 +/- 0.3 min); assay type: protein-complex assay
[3] = Aqueous solubility of the compound in DMSO/[…] solution at 2.5 mM; assay type: physicochemical; conditions: 2500 µM
Method in brief: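 Compound made up at 2.5 mM in DPBS containing 1 vol% DMSO. Scored by visual inspection of the solution: "+" if no aggregates or crystals are seen, "-" if aggregates or crystals appear.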

[4] = target: T1, Hemoglobin HbA (Homo sapiens); assay: Binding affinity to hemoglobin (unknown origin) assessed as increase in release of carbon monooxide from carboxyhemoglobin by measuring half life of carboxyhemoglobin at 5:1 compound/Hb tetramer ratio incubated for 1 hr measured every 15 mins for 90 mins (reference value: 80 +/- 0.3 min); assay type: protein-complex assay
[5] = target: T1, Hemoglobin HbA (Homo sapiens); assay: Binding affinity to hemoglobin (unknown origin) assessed as partial oxygen pressure at which 50% of Hb is oxygenated (reference value: 17 +/- 0.3 mmHg); assay type: protein-complex assay
[6] = system: Erythrocyte; assay: (§2) Hemolytic activity against human RBC assessed as increase in fraction of extracellular Hb level at 1 mM after 1 hr; assay type: ADME, cell-based; conditions: erythrocyte, 1 h, 1000 µM; method in brief: as §1
[7] = as §2; assay type: ADME, cell-based, Erythrocyte; conditions: red blood cells (erythrocytes), read-out: Activity; method in brief: as §1

T1 sequence (P68871 2-147 partner limits assumed): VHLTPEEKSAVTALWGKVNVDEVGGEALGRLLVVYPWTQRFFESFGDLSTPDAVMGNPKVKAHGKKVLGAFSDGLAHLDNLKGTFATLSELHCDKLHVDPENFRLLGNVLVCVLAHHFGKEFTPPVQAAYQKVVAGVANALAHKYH
T1 sequence (P69905 2-142 limits assumed): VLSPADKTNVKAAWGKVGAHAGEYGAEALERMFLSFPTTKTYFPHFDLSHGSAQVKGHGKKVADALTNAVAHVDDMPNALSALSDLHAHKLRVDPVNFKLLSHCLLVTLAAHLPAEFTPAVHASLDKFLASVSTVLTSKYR

With Cc1cc(C)cc(C(=O)N[C@H](Cc2ccc(-c3c(C(=O)O)noc3C)cc2)C(=O)N[C@@H](Cc2c[nH]c3ccccc23)C(=O)O)c1 the hemolysis at 1 h, 1000 µM [1] was under 1%, the T1/2 [2] was 1.18 h and the solubility [3] was “Soluble”. It also gave a T1/2 [4] of 1.3 h.

For Cc1cc(C)cc(C(=O)N[C@H](Cc2ccc(-c3cncnc3)cc2)C(=O)N[C@@H](Cc2c[nH]c3ccccc23)C(=O)O)c1, the hemolysis at 1 h, 1000 µM [1] was under 1%, the T1/2 [2] was 1.28 h and the solubility [3] was “Soluble”. It also gave a T1/2 [4] of 1.33 h.

With Cc1cc(C)cc(C(=O)N(C)[C@H](Cc2ccc(-c3ccccc3)cc2)C(=O)N[C@@H](Cc2c[nH]c3ccccc23)C(=O)O)c1 the solubility [3] was “Insoluble”, the Activity [5] was 19 mmHg and the Activity [6] was “Toxic”. The T1/2 [4] was 1.15 h.

With Cc1cc(C)cc(C(=O)N[C@H](Cc2ccc(-c3ccc(CN(C)C)o3)cc2)C(=O)N[C@@H](Cc2c[nH]c3ccccc23)C(=O)O)c1 the hemolysis at 1 h, 1000 µM [1] was under 1%, the T1/2 [2] was 1.12 h and the solubility [3] was “Insoluble”. It also gave a T1/2 [4] of 1.2 h.

With Cc1cc(C)cc(C(=O)N[C@H](Cc2ccc(-c3c(C)noc3C)cc2)C(=O)N[C@@H](Cc2c[nH]c3ccccc23)C(=O)O)c1 the hemolysis at 1 h, 1000 µM [1] was under 1%, the T1/2 [2] was 0.95 h and the solubility [3] was “Insoluble”. For the same compound, the T1/2 [4] was 1.2 h.

With Cc1cc(C)cc(C(=O)N[C@H](Cc2ccccc2)C(=O)N[C@@H](Cc2c[nH]c3ccccc23)C(=O)O)c1 the hemolysis at 1 h, 1000 µM [1] was under 1%, the T1/2 [2] was 1.05 h and the solubility [3] was “Insoluble”.

For Cc1cc(C)cc(C(=O)N[C@H](Cc2ccc(-c3cnn(C)c3)cc2)C(=O)N[C@@H](Cc2c[nH]c3ccccc23)C(=O)O)c1, the hemolysis at 1 h, 1000 µM [1] was under 1%, the T1/2 [2] was 1.15 h and the solubility [3] was “Soluble”. It also gave a T1/2 [4] of 1.23 h.

For Cc1cc(C)cc(C(=O)N[C@H](Cc2ccc(-c3c(CO)noc3C)cc2)C(=O)N[C@@H](Cc2c[nH]c3ccccc23)C(=O)O)c1, the hemolysis at 1 h, 1000 µM [1] was under 1%, the T1/2 [2] was 1.08 h and the solubility [3] was “Soluble”. It also gave a T1/2 [4] of 1.17 h.

With Cc1cc(C)cc(C(=O)N[C@H](Cc2ccc(-c3ccccc3)cc2)C(=O)N[C@@H](Cc2c[nH]c3ccccc23)C(=O)O)c1 the hemolysis at 1 h, 1000 µM [1] was under 1%, the T1/2 [2] was 1.07 h and the solubility [3] was “Insoluble”. It also gave a T1/2 [4] of 1.15 h.

In the case of Cc1cc(C)cc(C(=O)N(C)[C@H](Cc2ccccc2)C(=O)N[C@@H](Cc2c[nH]c3ccccc23)C(=O)O)c1, the hemolysis at 1 h, 1000 µM [1] is reported as under 1%, the T1/2 [2] is reported as 1.08 h and the solubility [3] is reported as “Insoluble”. For the same compound, the T1/2 [4] was 1.23 h.

With Cc1cc(C)cc(C(=O)N[C@H](Cc2ccc(-c3ccco3)cc2)C(=O)N[C@@H](Cc2c[nH]c3ccccc23)C(=O)O)c1 the T1/2 [2] was 1 h, the solubility [3] was “Insoluble” and the hemolysis at 1 h, 1000 µM [7] was 1 to 2%. The T1/2 [4] was 1.18 h.
